CHOP inhibitor – CHOP inhibition in unfolded protein response | CHO-K1 CHOP-promoter luciferase, tunicamycin-induced, 15-18 h | inhibition, % at 10 µM | 3.8% of 220,000 active;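 active = compounds that reduced the stress-induced luciferase reporter signal by more than about 70% of percent inhibition, limit read from the data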;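 note: 0% = tunicamycin plus vehicle and 100% = wells without tunicamycin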
XBP1 UPR activ – adaptive UPR (XBP1) activation | CHO-XBP1 luciferase reporter, IRE1-XBP1 UPR activation, luminescence; percent of tunicamycin response, DMSO as zero | activation, % at 20 µM | 0.33% of 330,000 active | AID 463104;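 active = versus positive control, 20 µM dose yields 30% or more activation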;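 note: 100% = tunicamycin at 10 µg/mL and 0% = DMSO only wells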
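assay system = CHO-XBP1 luciferase reporter cells | amount = 1000 cells/well | buffer or medium = F12 plus 10% FBS | compound dosing = single point, 20 µM final compound, 1% DMSO | incubation = 16-18 h cell attachment at 37 °C, then 6 h compound exposure | detection = Steady-Glo luminescence read | controls = tunicamycin 10 µg/mL and vehicle-only wells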
PfM18AAP inh – blocks P. falciparum M18 aspartyl aminopeptidase. 1.2% of 290,000 active. inhibition, % at 7.35 µM. recombinant PfM18AAP, H-Glu-NHMec fluorogenic cleavage;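 active = inhibition above the campaign mean inhibition over all tested compounds plus 3 SD, cut at about 28% in these data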;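 note: 0% = plate median of test compound wells and 100% = 2 mM ZnCl2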
p97 ATPase inh – human p97 ATPase inhibition | recombinant p97 ATPase, Kinase-Glo ATP luminescence, 3 h | inhibition, % at 8 µM | AID 1481 | 0.42% of 220,000 active | P55072; in the data active = inhibition above about 15%;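 note: 0% = DMSO vehicle and 100% = wells lacking enzyme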
Target sequence (P55072 whole entry, looked up): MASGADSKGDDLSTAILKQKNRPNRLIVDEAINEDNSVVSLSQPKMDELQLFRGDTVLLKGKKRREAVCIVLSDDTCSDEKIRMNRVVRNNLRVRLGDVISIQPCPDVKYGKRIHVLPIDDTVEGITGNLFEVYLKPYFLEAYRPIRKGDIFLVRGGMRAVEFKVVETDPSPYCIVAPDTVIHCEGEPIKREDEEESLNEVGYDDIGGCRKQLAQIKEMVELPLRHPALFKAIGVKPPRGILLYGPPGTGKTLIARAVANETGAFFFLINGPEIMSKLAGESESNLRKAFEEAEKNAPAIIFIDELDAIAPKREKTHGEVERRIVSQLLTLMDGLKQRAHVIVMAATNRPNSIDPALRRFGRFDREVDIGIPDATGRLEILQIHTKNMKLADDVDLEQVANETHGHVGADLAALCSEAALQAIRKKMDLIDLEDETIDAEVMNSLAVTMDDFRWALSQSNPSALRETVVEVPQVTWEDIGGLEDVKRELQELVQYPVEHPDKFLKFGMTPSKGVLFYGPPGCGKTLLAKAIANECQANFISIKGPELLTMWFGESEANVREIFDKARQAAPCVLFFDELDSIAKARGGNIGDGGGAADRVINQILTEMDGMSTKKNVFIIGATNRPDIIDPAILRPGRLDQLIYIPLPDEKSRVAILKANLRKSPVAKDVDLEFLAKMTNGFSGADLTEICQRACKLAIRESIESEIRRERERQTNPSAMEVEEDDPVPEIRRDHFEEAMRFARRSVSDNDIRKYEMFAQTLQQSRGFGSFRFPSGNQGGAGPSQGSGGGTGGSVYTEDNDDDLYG
HCV NS3 hel inh – HCV NS3 helicase inhibition; 0.56% of 290,000 active; AID 1800; inhibition, % at 10.9 µM; NS3 helicase DNA unwinding, Cy5 molecular beacon fluorescence;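 active = inhibition above the mean of all tested compounds plus 3 SD, set per campaign, cut at about 35% in these data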;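 note: 0% = DMSO wells and 100% = thioflavine S control wells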
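test system = hepatitis C virus NS3 helicase domain fragment enzyme | reagent = annealed dual-labelled DNA beacon duplex, ATP-started | times = 1 h at 25 °C | detection = Cy5 fluorescence, 0 and 60 min reads | read-out basis = percent inhibition from t60/t0 fluorescence ratio | control set = DMSO and thioflavine S | replication = one well per compound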
CHOP UPR activ – apoptotic UPR (CHOP) activation; activation, % at 10 µM; CHO-CHOP luciferase reporter, luminescence; percent of tunicamycin response over DMSO baseline; 0.34% of 330,000 active;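 active = at 10 µM dose, activation of 40% or more, normalized to positive control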;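 note: 100% = tunicamycin at 10 µg/mL and 0% = DMSO alone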
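Assay system: CHO-CHOP cells, stable luciferase reporter of PERK-eIF2a-CHOP signalling / Buffer or medium: F12 plus 10% serum / Compound dosing: one dose, 10 µM in 0.5% DMSO / Times: 6 h compound treatment, 37 °C / Technique: luciferase luminescence / Read-out: % reporter activation, DMSO baseline versus tunicamycin full activation / Benchmarks: tunicamycin and DMSO controls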
* hit, by the source's call; . = not tested or not shown. Only some compounds are listed: those with a hit (about 4.5% of all), similar ones and a draw of the others.

SMILES	CHOP inhibitor	XBP1 UPR activ	PfM18AAP inh	p97 ATPase inh	HCV NS3 hel inh	CHOP UPR activ
COc1cccc(NC(=S)N2CCC(N(C)CC3CCCO3)CC2)c1 (configuration not stated)	34	-3	2	5	0	0
O=[N+]([O-])c1cc(C(F)(F)F)cc([N+](=O)[O-])c1N1CCCNCC1	4	-2	1	-5	-1	0
O=C(NNC(=S)NC(=O)c1ccccc1[N+](=O)[O-])c1ccc(Cl)cc1Cl	-11	1	-5	5	10	0
CC(C)(C)c1ccc(OCC(=O)N2CCN(c3ncccn3)CC2)cc1	.	-3	4	.	-7	2
Cc1cccc(C(C(=O)NC2CCCCC2)N(C(=O)c2csnn2)C2CC2)c1 (configuration not stated)	.	-5	11	.	24	1
CCOC(=O)c1cc2c(=O)n3ccccc3nc2n(Cc2ccco2)c1=NC(=O)c1ccccc1OC	72*	-3	-33	5	10	1
O=C(NCc1ccccc1)N1CCN(c2ccc(Cl)c(Cl)c2)CC1	76*	3	-1	-7	-3	-1
CCSc1n[nH]c2nc3c(c(=O)n12)C1(CCCC1)Cc1ccccc1-3	88*	-4	0	2	5	-2
CCOC(=O)CSc1nnnn1-c1cc(OC)c(Cl)cc1OC	32	-1	2	-3	8	-2
Cc1ccc(S(=O)(=O)NC2CCCCCCC2)cc1	.	-3	-2	.	-2	-1
CN=c1scc(-c2ccccc2F)n1/N=C/c1ccc(O)c(O)c1O	7	.	31*	-4	23	.
CCC[C@H]1NC(=O)[C@H](C)N(C)C(=O)C(C)(C)C(=O)C(C)NC(=O)[C@H](Cc2ccc(OC)cc2)N(C)C(=O)[C@H](C(C)C)N(C)C(=O)CNC(=O)[C@H](CC(C)C)N(C)C(=O)CNC(=O)[C@H]([C@@H](C)CC)OC(=O)[C@H]1C (some centres not stated)	.	23	.	.	.	44*
O=C1OC(/C(=C\Nc2ccc(F)cc2F)[N+](=O)[O-])c2ccccc21 (configuration not stated)	-25	-4	47*	2	12	-1
CCC(=O)Nc1cc(-c2cc3ccccc3oc2=O)ccc1OC	3	-1	4	3	-17	0
COc1cc(C2C(C#N)=C(N)Oc3n[nH]c(-c4cccs4)c32)cc(OC)c1O (configuration not stated)	38	18	28*	4	-4	22
Cc1ccc2cc(CN(CCCN(C)C)C(=O)NCc3ccccc3)c(=O)[nH]c2c1C	74*	-4	1	-2	-15	-3
O=C(O)CSc1nc2sc3c(c2c(=O)n1Cc1ccccc1)CCCCC3	.	-1	-10	.	-15	6
Cc1ccc2cc(C)c3nnc(SCC(=O)Nc4nc5c(s4)CCCC5)n3c2c1	83*	.	0	4	0	.
O=c1cc2c(nn1Cc1c(Cl)cccc1Cl)-c1ccccc1CC2	85*	2	-6	-7	3	6
CCOc1ccc(NC(=O)COc2ccc(C(=O)NCCc3ccccc3)cc2)cc1	-14	-3	-2	2	-8	2
CCCOc1cc(C)c(S(=O)(=O)n2ccc(C)n2)cc1C	93*	-5	1	0	-8	2
Cc1cccc(N2CCN(CC(=O)Nc3ccccc3[N+](=O)[O-])CC2)c1C	77*	0	2	-1	0	2
Cc1cc(=O)n2nc(-c3ccc(C(F)(F)F)cc3)sc2n1	75*	-1	5	1	7	1
Cc1ccccc1-c1cc(-c2ccccc2O)n[nH]1	80*	1	5	5	-6	5
CCc1c(C)[nH]c(C(=O)OCc2ccccc2)c1C	79*	.	12	0	-7	.
SMILES	CHOP inhibitor	XBP1 UPR activ	PfM18AAP inh	p97 ATPase inh	HCV NS3 hel inh	CHOP UPR activ
N#Cc1c(NC(=O)CSc2nnc(-c3ccccc3)o2)sc2c1CCCC2	39	13	-10	2	26	1
O=C(NCCNC(=O)c1ccc(Br)o1)c1cccnc1	.	-3	-2	.	-1	0
CC1(C)NC(=O)N(CC(=O)OCC(=O)Nc2cc(S(=O)(=O)N3CCCCC3)ccc2Cl)C1=O	79*	-1	3	1	-19	1
CCOc1ccc(C(=O)NCCC(=O)N2CCC3(CC2)NCCc2[nH]cnc23)cc1OCC	.	-4	-2	.	12	-1
COc1ccc(N2C(=O)CSC23CCC(C(C)(C)C)CC3)cc1 (configuration not stated)	79*	4	-4	0	0	2
COc1ccc(C(=O)/C=C/C(=O)N(CC(=O)NC2CCCCC2)CC2CCCO2)c(O)c1 (configuration not stated)	108*	-14	-3	-7	4	4
COc1ccc(Cl)cc1Nc1nc(NCCO)nc(N2CCCC2)n1	74*	2	0	-8	6	-1
CCOc1cc(Br)c(Br)c(C=Nc2ccc(NC(C)=O)cc2)c1O	87*	-3	7	4	15	1
CC1CC(=O)Nc2ccccc2N1C(=O)CN1C(=O)C(=O)N(C)C1=O (configuration not stated)	.	-1	.	.	.	-1
O=C(COc1ccc(Br)cc1Cl)NC(=O)NC1CCCC1	.	3	.	.	.	7
O=C(Cc1cn(Cc2cccc(Cl)c2)c2ccccc12)N1CCCCCC1	76*	-4	-5	0	3	-2
Fc1ccccc1CSc1nnc(-c2cnccn2)n1Cc1ccco1	23	-3	-30	2	1	2
CCN(CC)S(=O)(=O)c1ccc(C)c(NC(=S)N2CCN(C/C=C/c3ccccc3)CC2)c1	81*	0	6	3	-3	1
O=C(Nc1ccccc1)Nc1snnc1C(=O)Nc1cccc(O)c1	78*	2	-3	10	-4	-1
Cc1[nH]c2ccccc2c1N=Nc1ccc(F)cc1	90*	5	4	5	-8	4
O=C(NC(=S)NCCN1CCOCC1)c1ccc(F)cc1	-3	2	-1	9	-2	2
COc1ccc(CCNC(=O)CC(c2ccccc2)c2cc(C)ccc2O)cc1OC (configuration not stated)	.	7	-13	.	-6	1
O=C(Nc1ccc(/C=C/c2nc3ccccc3o2)cc1)c1cccc(C(F)(F)F)c1	93*	12	-4	-1	2	3
CC(C)(C)OC(=O)C[C@H]1C/C=C\C[C@@H](CC(=O)N(CCO)Cc2ccccc2)C(=O)N[C@H](Cc2ccccc2)COC1=O	.	-1	.	.	.	-3
COc1ccccc1-n1cnc2cc(NS(=O)(=O)c3ccc(Br)cc3)ccc21	79*	0	-16	1	-7	1
COc1ccccc1C(=O)NC(=O)COc1cc(Cl)ccc1Cl	.	-4	.	.	.	1
O=C(CCc1ccccc1)NC(=S)Nc1cccc(Br)c1	72*	1	3	3	-7	8

High-throughput results from PubChem BioAssay.
